Reference: ChEMBL document CHEMBL1133511, “Contribution of the adenine base to the activity of adenophostin A investigated using a base replacement strategy” (J Med Chem, 2000)

Experiments:
[1] = Tested for equilibrium competition binding to InsP3 receptor in hepatic membranes using 1.3-1.8 nM [3H]Ins(1,4,5)P3 as the radioligand.; assay type: functional, cell membranes, Rattus norvegicus, Liver, Membrane
Outline: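 Rat liver membranes (perfused, homogenized, Percoll-purified), 0.1 mg protein/tube in 50 mM Tris, 1 mM EDTA, pH 8.3, incubated 5 min at 4 °C with [3H]Ins(1,4,5)P3 plus competing ligand; bound separated by centrifugation (20000g, 5 min), counted by scintillation. Kd and Hill coefficient from equilibrium competition; means ± SEM of 4 independent experiments.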

Rattus norvegicus [2] = species: Rattus norvegicus; experiment: Tested for concentration of ligand causing half maximal response of Calcium ion release from permeabilised hepatocytes; assay type: functional; settings: Hepatocyte
Outline: (§1)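 Permeabilized rat hepatocytes loaded to steady state with 45Ca2+ (5 min, 37 °C) in cytosol-like medium (140 mM KCl, 20 mM NaCl, 2 mM MgCl2, 1 mM EGTA, 300 µM CaCl2, 20 mM Pipes, pH 7.0) with 1.5 mM ATP, creatine phosphate/kinase, 10 µM FCCP; 1.25 µM thapsigargin added, 30 s later agonist for 60 s; store 45Ca2+ by rapid filtration. Four-parameter logistic fit; means ± SEM, 6-15 experiments.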

Rattus norvegicus [3] = species: Rattus norvegicus; experiment: Tested for percentage of intracellular calcium ion stores released in rat hepatocytes; assay type: functional, Hepatocyte; outline: as §1

Structure (SMILES)	Ki [1] [nM]	EC50 (Rattus norvegicus [2]) [nM]	Max response (Rattus norvegicus [3]) [%]
Nc1ncnc2c1ncn2[C@@H]1O[C@H](CO)[C@@H](O[C@H]2O[C@@H](CO)[C@@H](OP(=O)(O)O)[C@H](OP(=O)(O)O)[C@@H]2O)[C@H]1OP(=O)(O)O	0.45	14	51
O=P(O)(O)O[C@@H]1[C@H](O)[C@@H](O[C@H]2[C@@H](OP(=O)(O)O)[C@H](n3cnc4cncnc43)O[C@@H]2CO)O[C@@H](CO)[C@H]1OP(=O)(O)O [PURINOPHOSTIN]	0.8	18	52
O=P(O)(O)O[C@@H]1[C@H](O)[C@@H](O)[C@@H](OP(=O)(O)O)[C@H](OP(=O)(O)O)[C@@H]1O	2.72	119	55
O=P(O)(O)O[C@@H]1[C@H](O)[C@@H](O[C@H]2[C@@H](OP(=O)(O)O)[C@H](n3ccnc3)O[C@@H]2CO)O[C@@H](CO)[C@H]1OP(=O)(O)O	2.19	108	57
